ChEMBL document CHEMBL3352107, “Development of radamide analogs as Grp94 inhibitors” (Bioorg Med Chem, 2014)

Target: Endoplasmin (Homo sapiens) (UniProt P14625)
Test: Inhibition of recombinant Grp94 (unknown origin) assessed as tracer bound at 25 uM after 24 hrs by fluorescence polarization assay relative to control
Set-up: scale not given: the % may be the effect or the level left
Summary of the method: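 Single-point screen at 25 μM. Recombinant cGrp94 (10 nM) and FITC-geldanamycin tracer (6 nM) incubated 24 h at 4°C with rocking in HEPES pH 7.3 buffer containing molybdate, DTT, NP-40 and BGG (1% DMSO). Polarization read at 485/528 nm. Percent tracer bound scaled between DMSO mP (100%) and free tracer mP (0%). Geldanamycin 50 nM was the positive control. Triplicate.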

Sequence of Endoplasmin (Homo sapiens) (P14625 whole entry): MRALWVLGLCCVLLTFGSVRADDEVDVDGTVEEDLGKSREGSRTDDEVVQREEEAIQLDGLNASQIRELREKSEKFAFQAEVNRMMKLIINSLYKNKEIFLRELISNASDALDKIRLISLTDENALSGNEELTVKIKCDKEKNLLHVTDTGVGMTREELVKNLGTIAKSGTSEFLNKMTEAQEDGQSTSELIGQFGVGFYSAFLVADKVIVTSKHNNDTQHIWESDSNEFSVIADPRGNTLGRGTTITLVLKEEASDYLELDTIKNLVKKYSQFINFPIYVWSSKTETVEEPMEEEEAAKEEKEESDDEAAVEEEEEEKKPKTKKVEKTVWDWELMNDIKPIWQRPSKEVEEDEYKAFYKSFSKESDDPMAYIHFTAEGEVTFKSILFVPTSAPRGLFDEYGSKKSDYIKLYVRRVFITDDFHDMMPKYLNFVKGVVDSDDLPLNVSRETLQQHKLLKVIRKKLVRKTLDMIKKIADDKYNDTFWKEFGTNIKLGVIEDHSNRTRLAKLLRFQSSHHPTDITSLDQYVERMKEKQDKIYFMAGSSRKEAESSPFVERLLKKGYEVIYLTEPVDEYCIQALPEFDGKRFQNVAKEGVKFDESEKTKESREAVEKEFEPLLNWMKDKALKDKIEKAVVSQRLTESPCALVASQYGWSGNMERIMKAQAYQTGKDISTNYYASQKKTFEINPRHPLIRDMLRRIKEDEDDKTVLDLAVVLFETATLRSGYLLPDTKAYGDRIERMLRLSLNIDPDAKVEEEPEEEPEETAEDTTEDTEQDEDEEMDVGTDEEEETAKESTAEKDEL

| Structure (SMILES) | Activity |
| --- | --- |
| COC(=O)c1c(O)cc(O)c(Cl)c1CCC(=O)Nc1ccccc1I | 7.9% |
| COC(=O)c1c(O)cc(O)c(Cl)c1CCC(=O)Nc1cccc(F)c1 | 11% |
| COC(=O)c1c(O)cc(O)c(Cl)c1CCC(=O)Nc1nnc(Br)s1 | 5.1% |
| COC(=O)c1c(O)cc(O)c(Cl)c1CCC(=O)Nc1ncccc1Cl | 9.8% |
| COC(=O)c1c(O)cc(O)c(Cl)c1CCC(=O)Nc1cc(Cl)cc(Cl)c1 | 15.6% |
| COC(=O)c1c(O)cc(O)c(Cl)c1CCC(=O)N(O)c1ccccc1 | 2.5% |
| COC(=O)c1c(O)cc(O)c(Cl)c1CCC(=O)Nc1cccc(Br)c1 | 9.3% |
| COC(=O)c1c(O)cc(O)c(Cl)c1CCC(=O)Nc1cccc(O)c1 | 3.5% |
| COC(=O)c1c(O)cc(O)c(Cl)c1CCC(=O)Nc1ccncc1 | 34.9% |
| COC(=O)c1c(O)cc(O)c(Cl)c1CCC(=O)Nc1cccc(Cl)c1Br | 24.9% |
| COC(=O)c1c(O)cc(O)c(Cl)c1CCC(=O)Nc1ccc(Br)cn1 | 0.1% |
| COC(=O)c1c(O)cc(O)c(Cl)c1CCC(=O)Nc1cnccn1 | 16.6% |
| COC(=O)c1c(O)cc(O)c(Cl)c1CCC(=O)Nc1ncns1 | 10.2% |
| COC(=O)c1c(O)cc(O)c(Cl)c1CCC(=O)N1CCc2ccccc21 | 23% |
| COC(=O)c1c(O)cc(O)c(Cl)c1CCC(=O)Nc1ccc(C)cc1 | 18.7% |
| COC(=O)c1c(O)cc(O)c(Cl)c1CCC(=O)Nc1ccc(Br)cc1Br | 50.7% |

| Structure (SMILES) | Activity |
| --- | --- |
| COC(=O)c1c(O)cc(O)c(Cl)c1CCC(=O)Nc1ccc(Cl)cc1 | 15.7% |
| COC(=O)c1c(O)cc(O)c(Cl)c1CCC(=O)Nc1ccc(C(F)(F)F)cc1 | 34.5% |
| COC(=O)c1c(O)cc(O)c(Cl)c1CCC(=O)Nc1cccc(NC(C)=O)c1 | 8.3% |
| COC(=O)c1c(O)cc(O)c(Cl)c1CCC(=O)NCCc1ccccc1 | 33% |
| COC(=O)c1c(O)cc(O)c(Cl)c1CCC(=O)Nc1cnncn1 | 19.5% |
| COC(=O)c1c(O)cc(O)c(Cl)c1CCC(=O)NC1CCCCC1 | 26.1% |
| COC(=O)c1c(O)cc(O)c(Cl)c1CCC(=O)NNc1ccccc1 | 26.3% |
| COC(=O)c1c(O)cc(O)c(Cl)c1CCC(=O)Nc1ncc(Cl)s1 | 22.4% |
| COC(=O)c1c(O)cc(O)c(Cl)c1CCC(=O)Nc1cccc(-c2ccccc2)c1 | 46.8% |
| C#Cc1ccc(NC(=O)CCc2c(Cl)c(O)cc(O)c2C(=O)OC)cc1 | 12.7% |
| COC(=O)c1c(O)cc(O)c(Cl)c1CCC(=O)Nc1ccc(OC)cc1 | 19.8% |
| COC(=O)c1c(O)cc(O)c(Cl)c1CCC(=O)NCc1ccccc1 | 65.8% |
| COC(=O)c1c(O)cc(O)c(Cl)c1CCC(=O)Nc1ccccc1N | 20.5% |
| COC(=O)c1c(O)cc(O)c(Cl)c1CCC(=O)Nc1cccnc1 | 14.9% |
| COC(=O)c1c(O)cc(O)c(Cl)c1CCC(=O)Nc1ccccc1Br | 6.1% |
| COC(=O)c1c(O)cc(O)c(Cl)c1CCC(=O)Nc1ccccc1C | 3.4% |
